Assay results as given in article PMC9302689 (British Journal of Clinical Pharmacology, 2022).

Legend:
Type in all cases: in vivo, human
healthy male subjects [1] = assay: NeuroCart saccadic eye movement; conditions: 12-hour post-dose period
How it was run: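 Fasted healthy men were tested twice pre-dose and at 0.5–10 h post-dose with the head fixed 58 cm from the screen. Subjects followed a dot jumping about 15 degrees to either side. Fifteen saccades were recorded at random 3–6 s intervals. Peak velocity (deg/s) was averaged over artefact-free saccades. Change from baseline over 12 h was analysed by MMRM against pooled placebo.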

healthy male subjects [2] = assay: NeuroCart body sway; conditions: 12-hour post-dose period
How it was run: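 Single-dose, placebo-controlled study in fasted healthy men, tested twice pre-dose and at 0.5–10 h post-dose. Anteroposterior sway was recorded with eyes closed using a Wright-type ataxiameter. Movements over 2 min were integrated and expressed in mm. Values were ln-transformed, and change from baseline over 12 h was analysed by MMRM against pooled placebo, baseline as covariate, then back-transformed.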

healthy male subjects [3] = assay: Treatment emergent adverse events; conditions: n = 8

`CN1CCC23CCCCC2C1Cc1ccc(C(N)=O)cc13` (stereo not drawn) [ALKS 7119, (9α, 13α)‐17‐methylmorphinan‐3‐carboxamide] was tested, and the “Saccadic peak velocity, LSM CFB” value (healthy male subjects [1]; 3 mg single oral dose) was −16.15 deg/s, the “Saccadic peak velocity, LSM CFB” value (healthy male subjects [1]; 10 mg single oral dose) was 1.46 deg/s and the “Saccadic peak velocity, LSM CFB” value (healthy male subjects [1]; 25 mg single oral dose) was 6.12 deg/s. For the same compound, the “Saccadic peak velocity, LSM CFB” value (healthy male subjects [1]; 50 mg single oral dose) was 2.91 deg/s, the “Saccadic peak velocity, LSM CFB” value (healthy male subjects [1]; 75 mg single oral dose) was −5.63 deg/s and the “Saccadic peak velocity, LSM CFB” value (healthy male subjects [1]; 100 mg single oral dose) was 13.25 deg/s. The “Saccadic peak velocity, LSM CFB” value (healthy male subjects [1]; 125 mg single oral dose) was 5.98 deg/s, the “Saccadic peak velocity, LSM CFB” value (healthy male subjects [1]; 150 mg single oral dose) was 18.15 deg/s and the “Saccadic peak velocity, LSM CFB” value (healthy male subjects [1]; 175 mg single oral dose) was 5.26 deg/s. The “Saccadic peak velocity, LSM CFB” value (healthy male subjects [1]; 200 mg single oral dose) was −0.64 deg/s, the “Body sway, LSM CFB” value (healthy male subjects [2]; 3 mg single oral dose) was −0.14 LOG mm and the “Body sway, LSM CFB” value (healthy male subjects [2]; 10 mg single oral dose) was 0.16 LOG mm. The “Body sway, LSM CFB” value (healthy male subjects [2]; 25 mg single oral dose) was −0.03 LOG mm, the “Body sway, LSM CFB” value (healthy male subjects [2]; 50 mg single oral dose) was 0.12 LOG mm and the “Body sway, LSM CFB” value (healthy male subjects [2]; 75 mg single oral dose) was −0.06 LOG mm. For the same compound, the “Body sway, LSM CFB” value (healthy male subjects [2]; 100 mg single oral dose) was 0.08 LOG mm, the “Incidence of TEAE: Dizziness” value (healthy male subjects [3]; 3 mg single oral dose) was 0 and the “Incidence of TEAE: Dizziness postural” value (healthy male subjects [3]; 3 mg single oral dose) was 0. The “Incidence of TEAE: Fatigue” value (healthy male subjects [3]; 3 mg single oral dose) was 3, the “Incidence of TEAE: Headache” value (healthy male subjects [3]; 3 mg single oral dose) was 0 and the “Incidence of TEAE: Nausea” value (healthy male subjects [3]; 3 mg single oral dose) was 0. The “Incidence of TEAE: Oropharyngeal pain” value (healthy male subjects [3]; 3 mg single oral dose) was 0, the “Incidence of TEAE: Presyncope” value (healthy male subjects [3]; 3 mg single oral dose) was 0 and the “Incidence of TEAE: Pruritus” value (healthy male subjects [3]; 3 mg single oral dose) was 0. The “Incidence of TEAE: Somnolence” value (healthy male subjects [3]; 3 mg single oral dose) was 0, the “Incidence of TEAE: Vomiting” value (healthy male subjects [3]; 3 mg single oral dose) was 0 and the “Incidence of TEAE: Dizziness” value (healthy male subjects [3]; 10 mg single oral dose) was 0. The “Incidence of TEAE: Dizziness postural” value (healthy male subjects [3]; 10 mg single oral dose) was 0, the “Incidence of TEAE: Fatigue” value (healthy male subjects [3]; 10 mg single oral dose) was 1 and the “Incidence of TEAE: Headache” value (healthy male subjects [3]; 10 mg single oral dose) was 1. The “Incidence of TEAE: Nausea” value (healthy male subjects [3]; 10 mg single oral dose) was 0, the “Incidence of TEAE: Oropharyngeal pain” value (healthy male subjects [3]; 10 mg single oral dose) was 0 and the “Incidence of TEAE: Presyncope” value (healthy male subjects [3]; 10 mg single oral dose) was 1. The “Incidence of TEAE: Pruritus” value (healthy male subjects [3]; 10 mg single oral dose) was 0, the “Incidence of TEAE: Somnolence” value (healthy male subjects [3]; 10 mg single oral dose) was 1 and the “Incidence of TEAE: Vomiting” value (healthy male subjects [3]; 10 mg single oral dose) was 0. For the same compound, the “Incidence of TEAE: Dizziness” value (healthy male subjects [3]; 25 mg single oral dose) was 0, the “Incidence of TEAE: Dizziness postural” value (healthy male subjects [3]; 25 mg single oral dose) was 0 and the “Incidence of TEAE: Fatigue” value (healthy male subjects [3]; 25 mg single oral dose) was 2. The “Incidence of TEAE: Headache” value (healthy male subjects [3]; 25 mg single oral dose) was 0, the “Incidence of TEAE: Nausea” value (healthy male subjects [3]; 25 mg single oral dose) was 0 and the “Incidence of TEAE: Oropharyngeal pain” value (healthy male subjects [3]; 25 mg single oral dose) was 0. For the same compound, the “Incidence of TEAE: Presyncope” value (healthy male subjects [3]; 25 mg single oral dose) was 1, the “Incidence of TEAE: Pruritus” value (healthy male subjects [3]; 25 mg single oral dose) was 0 and the “Incidence of TEAE: Somnolence” value (healthy male subjects [3]; 25 mg single oral dose) was 0. For the same compound, the “Incidence of TEAE: Vomiting” value (healthy male subjects [3]; 25 mg single oral dose) was 0, the “Incidence of TEAE: Dizziness” value (healthy male subjects [3]; 50 mg single oral dose) was 0 and the “Incidence of TEAE: Dizziness postural” value (healthy male subjects [3]; 50 mg single oral dose) was 0. The “Incidence of TEAE: Fatigue” value (healthy male subjects [3]; 50 mg single oral dose) was 0, the “Incidence of TEAE: Headache” value (healthy male subjects [3]; 50 mg single oral dose) was 2 and the “Incidence of TEAE: Nausea” value (healthy male subjects [3]; 50 mg single oral dose) was 1. For the same compound, the “Incidence of TEAE: Oropharyngeal pain” value (healthy male subjects [3]; 50 mg single oral dose) was 0, the “Incidence of TEAE: Presyncope” value (healthy male subjects [3]; 50 mg single oral dose) was 1 and the “Incidence of TEAE: Pruritus” value (healthy male subjects [3]; 50 mg single oral dose) was 0. For the same compound, the “Incidence of TEAE: Somnolence” value (healthy male subjects [3]; 50 mg single oral dose) was 2, the “Incidence of TEAE: Vomiting” value (healthy male subjects [3]; 50 mg single oral dose) was 0 and the “Incidence of TEAE: Dizziness” value (healthy male subjects [3]; 75 mg single oral dose) was 0. For the same compound, the “Incidence of TEAE: Dizziness postural” value (healthy male subjects [3]; 75 mg single oral dose) was 0, the “Incidence of TEAE: Fatigue” value (healthy male subjects [3]; 75 mg single oral dose) was 0 and the “Incidence of TEAE: Headache” value (healthy male subjects [3]; 75 mg single oral dose) was 3. The “Incidence of TEAE: Nausea” value (healthy male subjects [3]; 75 mg single oral dose) was 3, the “Incidence of TEAE: Oropharyngeal pain” value (healthy male subjects [3]; 75 mg single oral dose) was 0 and the “Incidence of TEAE: Presyncope” value (healthy male subjects [3]; 75 mg single oral dose) was 3. The “Incidence of TEAE: Pruritus” value (healthy male subjects [3]; 75 mg single oral dose) was 0.
